≈ marks a conversion by molar mass, not a printed value. Calls of active or inactive are those of the source. The rule behind the calls is not given here.
Assays:
B16-F10 = assay: Cytotoxicity against mouse B16F10 cells assessed as reduction in cell survival at 0.1 to 10 uM after 18 hrs by MTT assay; assay type: functional, cell-based
Outline: (§1)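 Seeded at 2,500 cells/well in medium with 10% serum. After adhesion, exposed to 0.1, 1 and 10 μM in medium with 5% serum for 18 h. Medium then replaced with fresh medium containing 1.2 mM MTT for 4 h; formazan dissolved in DMSO, absorbance at 540 nm. Results given as % of basal response.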

NB-4 [1] = assay: Cell cycle arrest in human NB4 cells assessed as accumulation of cells at G1 phase after 24 hrs by propidium iodide staining-based flow cytometric analysis; assay type: functional
Outline: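 NB4 cultured at 37 °C, 5% CO2 in RPMI-1640 with 10% heat-inactivated FBS. Treated at 50 and 100 nM, 1 and 10 μM for 24 h. Cells fixed/permeabilized in 70% ethanol overnight at 4 °C, then given RNase and 20 μg/ml PI for 30 min. Doublets excluded, 20,000 events per sample; cell-cycle phase distribution analysed.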

HL-60 [2] = assay: Induction of autophagy in serum starved human HL60 cells assessed as increase in LC3B-2 levels at 10 uM after 105 mins in presence of lysosomal inhibitor chloroquine by immunoblot analysis; assay type: functional, cell-based
Outline: (§2)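 HL-60 in serum-supplemented RPMI 1640, or starved in Earle's Balanced Salts for 15 min beforehand, then treated with 10 μM compound with or without 40 μM chloroquine for 1 h 45 min or 16 h. LC3B-II measured by immunoblot, densitometry normalized to actin, three independent experiments, Student's T-test.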

PC-9 [3] = assay: Induction of apoptosis in human PC9 cells assessed as increase in caspase-3 expression at 10 uM after 18 hrs by Western blot analysis; assay type: functional, cell-based
Outline: (§3)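 PC9 and HCC827 maintained in DMEM with 10% FBS, then exposed to 10 μM compound for 18 h in 5% serum. Caspase 3 activation and cell cycle proteins examined by western blot.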

A549 = assay: Cytotoxicity against human A549 cells assessed as reduction in cell survival at 0.1 to 10 uM after 18 hrs by MTT assay; assay type: functional, cell-based; outline: as §1
PC-9 [4] = assay: Cytotoxicity against human PC9 cells assessed as reduction in cell survival at 0.1 to 10 uM after 18 hrs by MTT assay; assay type: functional, cell-based; outline: as §1
Tubulin (Homo sapiens) = Tubulin (Homo sapiens) (UniProt P68371+Q9H4B7+P0DPH7+P68366+Q13509+Q71U36+P04350+Q3ZCM7+P07437+P68363+Q9BQE3+Q6PEY2+Q13885+Q9BVA1+Q9BUF5); assay: Binding affinity to tubulin (unknown origin) by analytical ultracentrifugation
HCC827 [5] = assay: Cytotoxicity against human HCC827 cells assessed as reduction in cell survival at 0.1 to 10 uM after 50 to 60 hrs by MTT assay; assay type: functional, cell-based
[6] = Chemical stability of compound in pH 7.4 aqueous solution assessed as compound remaining after 24 hrs by HPLC analysis; assay type: physicochemical; details: read-out: Stability
Ca9-22 [7] = assay: Cytotoxicity against human Ca9-22 cells after 24 hrs by MTT assay; assay type: functional, cell-based; details: Ca9-22, 24 h
Ca9-22 [8] = assay: Cytotoxicity against human Ca9-22 cells after 72 hrs by MTT assay; assay type: functional, cell-based; details: Ca9-22, 72 h
HCC827 [9] = assay: Induction of apoptosis in human HCC827 cells assessed as increase in p21 expression at 10 uM after 18 hrs by Western blot analysis; assay type: functional, cell-based; outline: as §3
[10] = Cytotoxicity against human A2780AD cells after 48 hrs by MTT assay; assay type: functional, cell-based
Outline: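 Cells seeded at 12,000 to 17,000 per well depending on line, incubated overnight, then given serial dilutions of ligand for 48 h. MTT at 2.5 mg/mL added for 4 h at 37 °C, formazan solubilized overnight (10% SDS, 45% dimethylformamide, pH 5.5), absorbance read at 595/690 nm. IC50 from log-dose response curves; mean ± SE of three independent assays.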

HCC827 [11] = assay: Cytotoxicity against human HCC827 cells assessed as reduction in cell survival at 0.1 to 10 uM after 18 hrs by MTT assay; assay type: functional, cell-based; outline: as §1
SCC-4 [12] = assay: Cytotoxicity against human SCC4 cells after 48 hrs by MTT assay; assay type: functional, cell-based; details: SCC-4, 48 h
Outline: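 Cells (NCI-H929 in RPMI-1640 GlutaMAX; SCC4 in DMEM GlutaMAX; 10% FBS, 37 °C, 5% CO2) treated with increasing concentrations for 48 h. IC50 is the mean of three independent experiments.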

SCC-4 [13] = assay: Induction of apoptosis in human SCC4 cells at 500 nM after 48 hrs by Annexin V/propidium iodide staining-based flow cytometric analysis relative to control; assay type: functional
Outline: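 Seeding density: NCI-H929 and Ca9.22 at 30×10^4 cells/mL, SCC4 at 15×10^4 cells/mL. Cells exposed 48 h to compound (500 nM; 50 μM in SCC4 for one compound) or vehicle (1% EtOH v/v). Annexin V/PI staining, flow cytometry, 10,000 cells gated on vehicle-treated cells. Three independent experiments, mean ± S.E.M, T-test.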

[14] = Solubility of compound in pH 3 aqueous solution after 12 hrs by HPLC analysis; assay type: physicochemical
Ca9-22 [15] = assay: Cytotoxicity against human Ca9-22 cells after 48 hrs by MTT assay; assay type: functional, cell-based; details: Ca9-22, 48 h
HCC827 [16] = assay: Induction of apoptosis in human HCC827 cells assessed as reduction in cyclin D1 expression at 10 uM after 18 hrs by Western blot analysis; assay type: functional, cell-based; outline: as §3
B16-F1 = assay: Cytotoxicity against mouse B16-F1 cells assessed as reduction in cell survival at 0.1 to 10 uM after 18 hrs by MTT assay; assay type: functional, cell-based; outline: as §1
NB-4 [17] = assay: Induction of differentiation in human NB4 cells at 500 nM after 24 hrs in presence of ATRA by CD11c staining-based flow cytometric analysis; assay type: functional, cell-based
Outline: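 NB4 exposed to 0.5 μM compound together with 1 μM ATRA for 24 h. Cells stained with PE-conjugated CD11c (mouse IgG1-PE control) for 1 h at 4 °C in the dark, washed, resuspended in PBS with propidium iodide (0.25 μg/mL), then analysed by flow cytometry. Biological triplicates, mean ± S.E.M.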

[18] = Apparent solubility of compound in sodium phosphate buffer at 15 uM after 20 mins; assay type: physicochemical
[19] = Solubility of compound in pH 7.4 aqueous solution after 12 hrs by HPLC analysis; assay type: physicochemical
Outline: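 Water solubility at pH 7.4 measured by HPLC analysis.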

[20] = Ratio of IC50 for human A2780AD cells to IC50 for human A2780 cells; assay type: functional
Outline: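 Relative resistance: IC50 in the P-gp overexpressing resistant line divided by IC50 in the parental line. Both IC50s came from the 48 h MTT assay (serial dilutions, absorbance at 595/690 nm, log-dose response curves, three independent assays).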

HL-60 [21] = assay: Induction of autophagy in human HL60 cells assessed as […] in LC3B-2 levels at 10 uM after 16 hrs in presence of lysosomal inhibitor chloroquine by immunoblot analysis; assay type: functional, cell-based; outline: as §2
HL-60 [22] = assay: Induction of autophagy in human HL60 cells assessed as increase in LC3B-2 levels at 10 uM after 105 mins in presence of lysosomal inhibitor chloroquine by immunoblot analysis; assay type: functional, cell-based; outline: as §2

## CC(=O)OC1=C(c2cccc3ncccc23)Oc2cc3ccccc3cc2-n2cccc21
B16-F10
  Activity: Active
NB-4 [1]
  Activity: Dose-dependent effect
HL-60 [2]
  Activity: Active
PC-9 [3]
  Activity: Active
A549
  Activity: Active
PC-9 [4]
  Activity: Active
Tubulin (Homo sapiens)
  Kb: 7 ×10⁷ /M
HCC827 [5]
  Activity: inactive
[6]
  remaining at 24 h: 95.6%
Ca9-22 [7]
  IC50: 31.6 µM
Ca9-22 [8]
  IC50: 4.5 µM
HCC827 [9]
  Activity: Active
[10]
  IC50: 0.092 µM
HCC827 [11]
  Activity: Active
SCC-4 [12]
  IC50: 0.222 µM
SCC-4 [13]
  Activity: >40%
[14]
  solubility at 12 h: 210 µM (≈ 88 µg/mL)
Ca9-22 [15]
  IC50: 13.4 µM
HCC827 [16]
  Activity: Active
B16-F1
  Activity: Active
NB-4 [17]
  Activity: Active
[18]
  solubility at 20 min, 15 µM: 0.17 µM (≈ 0.0711 µg/mL)
[19]
  solubility at 12 h: 458 µM (≈ 192 µg/mL)
[20]
  Ratio IC50: 1.15
HL-60 [21]
  Activity: Active
HL-60 [22]
  Activity: Active
